Results reported in ChEMBL document CHEMBL4145672, “Structural Characterization of Terpenoids from Abies holophylla Using Computational and Statistical Methods and Their Biological Activities” (J Nat Prod, 2018).

Assays:
[1] = Cytotoxicity against mouse BV2 cells assessed as cell viability at 20 uM measured after 24 hrs by MTT assay relative to control; format: cell-based, BV-2; conditions: read-out: Activity
Method in brief: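 BV2 cells under the NO assay conditions (LPS 100 ng/mL, 24 h) were given 20 μM of each compound, with some data collected at 5 μM. Viability was measured by MTT and expressed as percent. Values are means ± SD of three independent experiments.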

[2] = system: BV-2; assay: Antiinflammatory activity in mouse BV2 cells assessed as inhibition of LPS-induced nitric oxide production measured after 24 hrs by Griess assay; format: functional, cell-based; conditions: BV-2, 24 h
Method in brief: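 Murine microglial BV2 cells were seeded at 4 × 10^4 cells/well and exposed to a range of compound concentrations. LPS (100 ng/mL) was added and cells were incubated 24 h. Nitrite in the medium was reacted 10 min with Griess reagent (0.1% N-1-naphthylethylenediamine dihydrochloride, 1% sulfanilamide in 5% phosphoric acid), read at 570 nm and quantified against a sodium nitrite standard curve. IC50 values are reported.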

[3] = system: SK-OV-3; assay: Cytotoxicity against human SKOV3 cells assessed as cell growth inhibition measured after 48 hrs by sulforhodamine B assay; format: functional, cell-based; conditions: SK-OV-3, 48 h
Method in brief: (§1)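 The SRB assay was run on ATCC-derived human tumor lines maintained at the Korea Research Institute of Chemical Technology. Read-out was cell growth. IC50 is the concentration giving 50% growth inhibition. Cisplatin served as positive control.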

[4] = system: HCT-15; assay: Cytotoxicity against human HCT15 cells assessed as cell growth inhibition measured after 48 hrs by sulforhodamine B assay; format: functional, cell-based; conditions: HCT-15, 48 h; method in brief: as §1
[5] = Cytotoxicity against rat C6 cells assessed as cell viability at 5 uM measured after 24 hrs by MTT assay relative to control; format: cell-based; conditions: read-out: Activity
Method in brief: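 C6 glioma cells were seeded at 1 × 10^5 cells/well, grown 24 h, then switched to serum-free DMEM with compound (5 μM here) for another 24 h. Viability was read by MTT as % of untreated cells. Values are means ± SD of three independent experiments.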

[6] = system: C6; assay: Neuroprotective activity in rat C6 cells assessed as induction of nerve growth factor secretion at 5 uM measured after 24 hrs by ELISA relative to control; format: functional
Method in brief: (§2)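 Rat C6 glioma cells were seeded at 1 × 10^5 cells/well. After 24 h they were switched to serum-free DMEM and treated with compound (20 μM, some at 5 μM) for 24 h. NGF secreted into the conditioned medium was quantified by ELISA and expressed as percent of untreated control (100%). Values are means ± SD of three independent experiments.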

[7] = system: A549; assay: Cytotoxicity against human A549 cells assessed as cell growth inhibition measured after 48 hrs by sulforhodamine B assay; format: functional, cell-based; conditions: A549, 48 h; method in brief: as §1
[8] = Cytotoxicity against mouse BV2 cells assessed as cell viability at 5 uM measured after 24 hrs by MTT assay relative to control; format: cell-based, BV-2; conditions: read-out: Activity
Method in brief: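 BV2 murine microglia were seeded at 4 × 10^4 cells/well, exposed to compound (5 μM here), and stimulated with LPS 100 ng/mL for 24 h. Viability was read by MTT and expressed as % of control. Values are means ± SD of three independent experiments.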

[9] = system: SK-MEL-2; assay: Cytotoxicity against human SK-MEL-2 cells assessed as cell growth inhibition measured after 48 hrs by sulforhodamine B assay; format: functional, cell-based; conditions: SK-MEL-2, 48 h; method in brief: as §1
[10] = Cytotoxicity against rat C6 cells assessed as cell viability at 20 uM measured after 24 hrs by MTT assay relative to control; format: cell-based; conditions: read-out: Activity
Method in brief: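 Rat C6 glioma cells were seeded at 1 × 10^5 cells/well. After 24 h they were switched to serum-free DMEM containing 20 μM compound for another 24 h. Viability was determined by MTT as percent of untreated control, some data at 5 μM. Values are means ± SD of three independent experiments.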

[11] = system: C6; assay: Neuroprotective activity in rat C6 cells assessed as induction of nerve growth factor secretion at 20 uM measured after 24 hrs by ELISA relative to control; format: functional; method in brief: as §2

For C[C@]12CCC[C@@](C)(C(=O)O)[C@@H]1CCC1=CC(=O)CC[C@@H]12, the viability at 24 h, 20 µM [1] was 124% and the IC50 [2] was 18.1 µM.
For CC1(C)CCC[C@]2(C)[C@H]3CC(=O)O[C@]3(C)CC[C@@H]12, the viability at 24 h, 20 µM [1] was 131% and the IC50 [2] was 20.3 µM.
In the case of CC1=CC(O)(C[C@@H](C)[C@]2(C)CC=C3C4=CC[C@H]5C(C)(C)[C@H](O)CC[C@]5(C)[C@@H]4CC[C@]32C)OC1=O (stereo not given in full), the IC50 [3] is reported as > 10 µM, the IC50 [4] is reported as > 10 µM and the viability at 24 h, 20 µM [1] is reported as 9.7%. It also gave an IC50 [2] of 4 µM, a viability at 24 h, 5 µM [5] of 108% and an Activity [6] of 158.1%. The IC50 [7] was > 10 µM, the viability at 24 h, 5 µM [8] was 154% and the IC50 [9] was 4.2 µM. It also gave a viability at 24 h, 20 µM [10] of 56.7% and an Activity [11] of 121.7%.
CC1(C)O[C@H]2C[C@H]3C(=C[C@]21O)CC[C@@H]1[C@]3(C)CCC[C@@]1(C)C(=O)O showed a viability at 24 h, 20 µM [10] of 99% and an Activity [11] of 136.9%.
In the case of C=C(C)[C@@H]1CC=C2[C@@H](CC=C3[C@@]2(C)CC[C@@]3(C)[C@H](C)C[C@@H]2C[C@@H](C)C(=O)O2)[C@@]1(C)CCC(=O)OC, the IC50 [3] is reported as 6.2 µM, the IC50 [4] is reported as 2.3 µM and the viability at 24 h, 20 µM [1] is reported as 86.8%. It also gave an IC50 [2] of 39.7 µM, an IC50 [7] of 2.4 µM and an IC50 [9] of 1.7 µM.
In the case of C=C(CC(=O)C[C@@H](C)[C@]1(C)CCC(=C)[C@]12CC[C@@H]1C2=CC[C@@H](C(=C)C)[C@]1(C)CCC(=O)O)C(=O)O, the viability at 24 h, 20 µM [10] is reported as 112% and the Activity [11] is reported as 173.3%.
C/C(=C\CO)[C@@H](O)C[C@@H]1[C@@]2(C)CCCC(C)(C)[C@@H]2CC[C@@]1(C)O gave a viability at 24 h, 20 µM [1] of 122%, an IC50 [2] of 19.5 µM and a viability at 24 h, 20 µM [10] of 99.8%. For the same compound, the Activity [11] was 125.7%.
C=C(C)[C@@H]1C=CC2=C3CC[C@@](C)([C@H](C)CC(=O)C[C@@H](C)C(=O)O)[C@]3(C)CC[C@H]2[C@@]1(C)CCC(=O)O gave a viability at 24 h, 20 µM [10] of 110% and an Activity [11] of 146.1%.
Work on C=C(CC(=O)C[C@@H](C)[C@H]1CC[C@@]2(C)C3=CC[C@H]4C(C)(C)C(=O)CC[C@]4(C)[C@@H]3CC[C@]12C)C(=O)O yielded a viability at 24 h, 20 µM [1] of 125%, an IC50 [2] of 15 µM and a viability at 24 h, 20 µM [10] of 98.5%. It also gave an Activity [11] of 178.9%.
In the case of C/C(=C\C(=O)C[C@@H](C)[C@@H]1CC=C2C3=CC[C@H]4C(C)(C)[C@H](O)CC[C@]4(C)[C@@H]3CC[C@]21C)C(=O)O, the IC50 [3] is reported as > 10 µM, the IC50 [4] is reported as > 10 µM and the viability at 24 h, 20 µM [1] is reported as 9.9%. The IC50 [2] was 10.3 µM, the IC50 [7] was > 10 µM and the IC50 [9] was 7.2 µM. It also gave a viability at 24 h, 20 µM [10] of 85.7% and an Activity [11] of 156%.
C=C(C)[C@@H]1CC=C2[C@@H](CC[C@]23C(=C)CC[C@@]3(C)[C@H](C)CC(=O)/C=C(\C)C(=O)O)[C@@]1(C)CCC(=O)O gave a viability at 24 h, 20 µM [1] of 136%, an IC50 [2] of 19.1 µM and a viability at 24 h, 20 µM [10] of 104%. The Activity [11] was 195.1%.
For C/C(=C\[C@H](O)C[C@@H](C)[C@H]1CC[C@@]2(C)C3=CC[C@H]4C(C)(C)C(=O)CC[C@]4(C)[C@@H]3CC[C@]12C)C(=O)O, the IC50 [3] was > 10 µM, the IC50 [4] was > 10 µM and the viability at 24 h, 20 µM [1] was 125%. For the same compound, the IC50 [2] was 29.8 µM, the IC50 [7] was > 10 µM and the IC50 [9] was 8.8 µM. It also gave a viability at 24 h, 20 µM [10] of 111% and an Activity [11] of 140.9%.
For CC1=CC(O)(C[C@@H](C)[C@H]2CC[C@@]3(C)C4=CC[C@H]5C(C)(C)C(=O)CC[C@]5(C)[C@@H]4CC[C@]23C)OC1=O (stereo not given in full), the IC50 [3] was > 10 µM, the IC50 [4] was > 10 µM and the viability at 24 h, 20 µM [1] was 15.9%. For the same compound, the IC50 [2] was 10.2 µM, the IC50 [7] was 9.4 µM and the IC50 [9] was 4.1 µM.
For CC(=O)/C=C/C1[C@](C)(O)CC[C@H]2C(C)(C)CCC[C@]12C (stereo not given in full), the viability at 24 h, 20 µM [1] was 114% and the IC50 [2] was 9.8 µM.
Work on C/C(=C\CO)[C@H](O)C[C@@H]1[C@@]2(C)CCCC(C)(C)[C@@H]2CC[C@@]1(C)O yielded a viability at 24 h, 20 µM [10] of 104% and an Activity [11] of 127.9%.
In the case of C=C[C@@](C)(O)[C@H]1C[C@@H]2[C@@]3(C)CCCC(C)(C)[C@@H]3CC[C@@]2(C)O1, the viability at 24 h, 20 µM [1] is reported as 118% and the IC50 [2] is reported as 42.2 µM.
With C=C[C@@]1(C)O[C@]2(C)CC[C@H]3C(C)(C)CCC[C@]3(C)[C@H]2C[C@H]1O the viability at 24 h, 20 µM [1] was 112% and the IC50 [2] was 25 µM.
In the case of C/C(=C\C(=O)C[C@@H](C)[C@H]1CC[C@@]2(C)C3=CC[C@H]4C(C)(C)C(=O)CC[C@]4(C)[C@@H]3CC[C@]12C)C(=O)O, the IC50 [3] is reported as 7.7 µM, the IC50 [4] is reported as > 10 µM and the viability at 24 h, 20 µM [1] is reported as 19.4%. For the same compound, the IC50 [2] was 10.5 µM, the IC50 [7] was 8.7 µM and the IC50 [9] was 3.2 µM. The viability at 24 h, 20 µM [10] was 62.2% and the Activity [11] was 153.9%.
For C[C@@H]1C[C@]2(C[C@@H](C)[C@]3(CC[C@@]4(C)[C@@H]5CC[C@H]6C(C)(C)[C@H](O)CC[C@@]67C[C@@]57CC[C@@]43C)O2)OC1=O, the IC50 [3] was > 10 µM, the IC50 [4] was > 10 µM and the IC50 [7] was > 10 µM. The IC50 [9] was 8.5 µM, the viability at 24 h, 20 µM [10] was 107% and the Activity [11] was 149.3%.
For C=C(C)[C@@H]1CC=C2[C@@H](CC[C@]3(C)[C@@H]([C@H](C)C[C@@H]4C[C@@H](C)C(=O)O4)CC[C@@]23C)[C@@]1(C)CCC(=O)OC, the IC50 [3] was > 10 µM, the IC50 [4] was 8.1 µM and the viability at 24 h, 20 µM [1] was 123%. The IC50 [2] was 17.3 µM, the IC50 [7] was > 10 µM and the IC50 [9] was 5.5 µM.
C/C(=C\CC[C@@H](C)[C@H]1CC[C@@]2(C)[C@@H]3CC[C@H]4C(C)(C)[C@@H](O)CC[C@@]45C[C@@]35CC[C@]12C)C(=O)O [MANGIFEROLIC ACID] showed a viability at 24 h, 20 µM [1] of 35.2%, an IC50 [2] of 12.8 µM and a viability at 24 h, 20 µM [10] of 79.3%. It also gave an Activity [11] of 128.6%.
Compound C/C(=C\CC[C@@H](C)[C@H]1CC[C@@]2(C)[C@@H]3CC[C@H]4C(C)(C)C(=O)CC[C@@]45C[C@@]35CC[C@]12C)C(=O)O [MANGIFERONIC ACID] has a viability at 24 h, 20 µM [1] of 21% and an IC50 [2] of 9 µM.
Work on C=C[C@@]1(C)C=C2CC[C@@H]3[C@](C)(CCC[C@@]3(C)C(=O)O)[C@H]2CC1 [PIMARIC ACID] yielded a viability at 24 h, 20 µM [1] of 117% and an IC50 [2] of 13.6 µM.
With CCCCC/C=C/C(=O)CCc1ccc(O)c(OC)c1 [SHOGAOL] the viability at 24 h, 20 µM [10] was 110% and the Activity [11] was 158.2%.
Compound CNC(=N)NCCC[C@H](N)C(=O)O [TILARGININE] has a viability at 24 h, 20 µM [1] of 105%.
